Consider two compounds from ChEMBL document CHEMBL2434897, “Synthesis of 15-methylene-eburnamonine from (+)-vincamine, evaluation of anticancer activity, and investigation of mechanism of action by quantitative NMR” (Bioorg Med Chem Lett, 2013).

As usually defined, the LC50 is the concentration lethal to half of the exposed cells or organisms. Lower therefore signals greater toxicity.

In one data set the test system is U-266. In words: Cytotoxicity against human U266 cells after 96 hrs by MTS assay. Type of data set: functional, cell-based. The note with it: U-266, 96 h. The gist of the method:
(§1)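 Cells kept in RPMI-1640 with 10% FBS and 1% penicillin/streptomycin at 37 °C under humidified 5% CO2. Seeded at 25,000 cells/well (KMS-12BM, RPMI-8226, U266) or 5000 cells/well (LNCaP), then exposed to graded drug concentrations or DMSO vehicle for 96 h. MTS read-out at OD 492 nm. LC50 from four-parameter logistic fit of log-transformed, vehicle-normalized OD; ≥3 independent experiments in triplicate.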

Another data set deals with MDA-MB-231. The data set can be described thus: Cytotoxicity against human MDA-MB-231 cells after 96 hrs by MTS assay. To be noted: MDA-MB-231, 96 h. Type of data set: functional, cell-based. Background: Formazan colour is commonly taken as a measure of viable cells.
The nature of data set [1]: Cytotoxicity against human KMS-12-BM cells after 96 hrs by MTS assay. Type of data set: functional, cell-based. An outline of the steps:
as §1

The next data set has as its system LNCaP. In words: Cytotoxicity against human LNCAP cells after 96 hrs by MTS assay. Type of data set: functional, cell-based. The gist of the method: as §1
The next data set concerns RPMI-8226. In words: Cytotoxicity against human RPMI8226 cells after 96 hrs by MTS assay. Type of data set: functional, cell-based. To be noted: RPMI-8226, 96 h. An outline of the steps: as §1
A short description of data set [2]: Cytotoxicity against human FnMSC cells after 96 hrs by MTS assay. Type of data set: cell-based. The note with it: read-out: LC50.

Molecules are shown by their SMILES.

Regarding `C=C1C(=O)n2c3c(c4ccccc42)CCN2CCC[C@]1(CC)[C@@H]32`, the LC50 was determined as 4.3 µM in the data set with U-266; 14.1 µM in the data set on MDA-MB-231; 4 µM in data set [1]; 9.5 µM in the data set on LNCaP; 12.2 µM in the data set with RPMI-8226. Also, the CC50 at 96 h in data set [2] came out at 16.7 µM.

For the compound `CC[C@]12CCCN3CCc4c(n(c5ccccc45)C(=O)C1)[C@@H]32` [VINBURNINE], the LC50 in the data set with U-266 is > 100 µM; in the data set with MDA-MB-231 it was 41.8 µM; in data set [1] it was > 100 µM; in the data set on LNCaP, > 100 µM; with RPMI-8226, > 100 µM.
